Experimental data collected from several papers.
Protocols differ between the studies behind these lines.
Target: RAC-beta serine/threonine-protein kinase (AKT2, Homo sapiens, UniProt P31751)

Cc1ccc(-n2nc(C(C)(C)C)cc2NC(=O)Nc2ccc(OCCN3CCOCC3)c3ccccc23)cc1
inhibition (enzyme activity, inhibitor; 10 µM): -15%

Nc1ncnc2occ(-c3ccc(NC(=O)Nc4cc(C(F)(F)F)ccc4F)cc3)c12
remaining signal (cell-free assay, inhibitor; 20 µM): 95%

Cc1cc(NC(=O)c2cccc3cc(-c4cccc5[nH]nc(N)c45)ccc23)ccc1F
activity vs control (enzyme activity, inhibitor; 0.1 µM): 123%

O=C(O)c1cc(-c2ccc(C3CCNCC3)cc2)c2ccc(-c3ccc(C(F)(F)F)cc3)cc2c1
remaining binding (cell-free assay, competition with immobilised ligand; 1 µM): 95%

CC/C(=N\NC(=O)NCc1cccc(O)c1)c1ccc(O)c(C)c1O
inhibition (enzyme activity, inhibitor; 0.1 µM): 0.2%

C=CC(=O)Nc1cc(Nc2nccc(Nc3cc(Cl)c(F)cc3C(C)(C)O)n2)c(OC)cc1N1CC[C@@H](N(C)C)C1
inhibition (enzyme activity, inhibitor; 1 µM): -10%

O=C1NC(=O)c2cc(Nc3ccc(F)cc3)c(Nc3ccc(F)cc3)cc21
remaining signal (cell-free assay; 0.5 µM): 95.1%

COc1cc(/C=C/C(=O)CC(=O)/C=C/c2ccc(O)c(OC)c2)ccc1O
activity vs control (enzyme activity, inhibitor; 1 µM): 70%

Nc1nc(Nc2ccccc2)sc1C(=O)c1c(F)cccc1F
remaining activity (enzyme activity, inhibitor; 10 µM): 85%

c1ccc(N2CCN(Cc3nc4ccccc4[nH]3)CC2)nc1
remaining binding (binding, competition with immobilised ligand; 1 µM): 100%

CC(C)(C)c1nc2c(s1)c1nc(N)ncc1c1ccc(NS(=O)(=O)c3c(F)cccc3F)c(F)c12
remaining activity (enzyme activity, inhibitor, radiometric; 1 µM): 114%

Oc1cccc(-c2nc(N3CCOCC3)c3oc4ncccc4c3n2)c1
remaining activity (enzyme activity, inhibitor; 10 µM): 114%

COc1cc(F)ccc1-c1ncnc(Nc2cccc(C[S@](C)(=N)=O)c2)n1
activity vs control (enzyme activity, inhibitor; 10 µM): 112%

Cc1ccc(Nc2nccc(N(C)c3ccc4c(C)n(C)nc4c3)n2)cc1S(N)(=O)=O
remaining activity (enzyme activity, inhibitor; 0.5 µM): 107%

Cc1sc(C(=O)NC2COC2)cc1-n1cc(NC(=O)Nc2c(F)cccc2Cl)cn1
remaining activity (enzyme activity, inhibitor; 10 µM): 88.9%

COc1cc2ncnc(Nc3ccc(Oc4ccccc4)c(C)c3C)c2cc1OC
inhibition (enzyme activity, inhibitor; 1 µM): 1%

O=S(=O)(NC1CCC(c2cc(F)ccc2F)(S(=O)(=O)c2ccc(Cl)cc2)CC1)C(F)(F)F (stereo not drawn)
remaining binding (cell-free assay, competition with immobilised ligand; 1 µM): 99%

O=C1Nc2ccc(Cl)cc2C1=Cc1cc(Cl)c(O)c(Cl)c1
remaining signal (cell-free assay; 0.5 µM): 93.9%

O=C(N[C@H]1CCCCC/C=C\C2C[C@@]2(C(=O)O)NC(=O)[C@@H]2C[C@@H](Oc3ccncc3)CN2C1=O)OC1CCCC1 (stereo partly drawn)
remaining binding (binding, competition with immobilised ligand; 1 µM): 85%

CNC(=O)c1cc(Oc2ccc(NC(=O)Nc3ccc(Cl)c(C(F)(F)F)c3)cc2)ccn1
remaining signal (cell-free assay; 0.5 µM): 103%

Cc1ccc(C(=O)NCc2ccsc2)cc1C#Cc1cn(C(C)C)c2ncnc(N)c12
activity vs control (enzyme activity, inhibitor; 1 µM): 99%

O=C(Nc1cnn(-c2csc(C(=O)NC3COC3)c2)c1)Nc1c(F)cccc1Cl
remaining activity (enzyme activity, inhibitor; 5 µM): 104%

Cc1nccc(COC(=O)N2C[C@@H]3[C@@H](CNC(=O)c4ccc5[nH]nnc5c4)[C@@H]3C2)n1
remaining binding (cell-free assay, competition with immobilised ligand; 1 µM): 98%

FC(F)c1nc2ccccc2n1-c1nc(N2CCOCC2)nc(N2CCOCC2)n1
remaining activity (enzyme activity, inhibitor; 10 µM): 84%

COc1ccc2c(c1)O[C@H](c1ccc(OC)c(OC)c1)C[C@@H]2NC(=O)C1(c2ccc3c(c2)OC(F)(F)O3)CC1
remaining binding (cell-free assay, competition with immobilised ligand; 1 µM): 96%

CCN(CC)c1ccc(C2=NNC(=O)CC2C)cc1[N+](=O)[O-] (stereo not drawn)
remaining activity (enzyme activity, inhibitor; 10 µM): 101%

Cc1c(C(=O)O)cc(-c2ccc(C3CCNCC3)cc2)c2ccc(-c3ccc(C(F)(F)F)cc3)cc12
remaining binding (binding, competition with immobilised ligand; 1 µM): 100%

COc1cc(Nc2cnc(C#N)c(O[C@H](C)CN(C)C)n2)ncc1-c1cnn(C)c1
remaining activity (enzyme activity, inhibitor, radiometric; 1 µM): 81%

C[C@@]1(Cc2ccc(C#N)cc2)C(=O)N(c2cc(Cl)cc(Cl)c2)c2ncc(C(=O)NC3(c4nc(C5CCC5)no4)CC3)n21
remaining binding (cell-free assay, competition with immobilised ligand; 1 µM): 100%

Nc1nc(NC2CCCCC2)sc1C(=O)c1ccccc1
remaining activity (enzyme activity, inhibitor; 10 µM): 73%
